F508del corr: F508del CFTR correction, initial screen, CFBE line, single point | CFBE cells, YFP halide quenching; stimulated with forskolin plus potentiator P3; % fluorescence drop versus neutral controls | activity (quench increase), % at 7.58 µM | hit rate 0.36% among 350,000;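 active means mean added fluorescence quench of at least 8% versus neutral control, with both replicates also reaching 8%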;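 further: cells transiently co-express mutant CFTR-F508del with the halide-sensitive YFP; corrector assay measuring rescue of mutant channel to the surface after 24 h compound exposure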
S100A4 MyoIIA: inhibitors of S100A4-myosin IIA peptide binding, primary screen, biochemical, fluorescence polarization, TAMRA-MyoIIA peptide; Protein S100-A4 (Homo sapiens), P26447; inhibition, % at 10.7 µM; hit rate 0.14% among 360,000; AID 652163, 2013;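 active means mean inhibition of at least 70% across replicates, with every replicate also reaching that level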
Target sequence (P26447 whole entry, looked up): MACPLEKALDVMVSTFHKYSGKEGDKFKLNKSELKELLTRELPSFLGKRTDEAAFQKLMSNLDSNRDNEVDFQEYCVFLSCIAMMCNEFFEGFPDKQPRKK
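Material: S100A4 monomer protein | Medium: HEPES pH 7.2 with CaCl2, KCl, NaCl, DTT, Triton | Reagent: Labelled myosin peptide probe, 5 nM | Doses: One dose per compound | Times: 5 min incubation before reading | Benchmarks: Neutral control DMSO, positive control TFP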
ERAP1 HTS inh: human ERAP1 aminopeptidase inhibitors, primary screen, biochemical, single point, plate reader; inhibition, % at 10.7 µM; hit rate 0.15% among 340,000; recombinant ERAP1, Leu-AMC fluorescence, 60 min; Endoplasmic reticulum aminopeptidase 1 (Homo sapiens), Q9NZ08;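 active means mean replicate inhibition of at least 30%, or all replicates individually reaching that 30% level; inactive means mean below 30% and not every replicate reaching it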;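 further: 0% = neutral control wells and 100% = L-leucinethiol positive control wells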
Ecoli rRNA inh: reduced GFP signal of wild-type E. coli, primary screen, bacterial rRNA inhibitor project, GFP/RFP fluorescence, OD600, single point; hit rate 1.6% among 350,000; E. coli WT GFP vs humanized-ribosome RFP mutants, 24 h; stronger effect = lower value; DMSO median 0, no signal -100; AID 720706, 2013; GFP signal change (wild-type ribosome), % (test concentration not listed);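 active means significant combined selectivity score with lowered wild-type GFP, culture density cut under 30%, mutant RFP and density less affected; inactive means any of these conditions unmet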
SIRT5 block: SIRT5 desuccinylase inhibitors, primary screen, biochemical, fluorescence imaging, single point, set 5 | Purified SirT5, succinyl-peptide AMC, trypsin-coupled fluorescence | inhibition, % at 15 µM | hit rate 1.1% among 330,000 | AID 652115, 2013; in the data active means inhibition above about 15%
Target sequence (Q9NXA8 whole entry, looked up): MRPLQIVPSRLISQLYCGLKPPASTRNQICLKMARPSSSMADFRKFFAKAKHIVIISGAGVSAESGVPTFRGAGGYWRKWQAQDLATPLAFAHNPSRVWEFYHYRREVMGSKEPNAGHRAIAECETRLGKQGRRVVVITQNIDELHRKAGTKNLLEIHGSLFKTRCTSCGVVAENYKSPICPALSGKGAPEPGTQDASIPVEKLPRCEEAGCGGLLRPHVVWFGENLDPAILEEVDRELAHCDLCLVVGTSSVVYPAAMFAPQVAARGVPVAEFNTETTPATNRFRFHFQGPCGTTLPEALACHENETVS
The depositor's hits bear a star. Sampled rows, rich in hits. Any-hit rate of the full collection: about 3.1%.

CN(C)CCCN(C(=O)c1ccc(S(=O)(=O)N2CCc3ccccc32)cc1)c1nc2c(Cl)cccc2s1 was read as F508del corr 2, S100A4 MyoIIA -1, ERAP1 HTS inh -3, Ecoli rRNA inh -40* and SIRT5 block 1.
`Cc1ccc(S(=O)(=O)NCCCNS(=O)(=O)c2ccc(C)cc2)cc1` gave F508del corr 20*, S100A4 MyoIIA -26, ERAP1 HTS inh 1, Ecoli rRNA inh -4 and SIRT5 block -2.
`COc1ccc(CN2C[C@@H](O)COC[C@@H]3O[C@H](CC(=O)N4CCc5ccccc5C4)CC[C@H]32)cc1` gave F508del corr 3, S100A4 MyoIIA 2, ERAP1 HTS inh 1, Ecoli rRNA inh -34 and SIRT5 block 17*.
Screening COc1ccc2c3c(n(C)c2c1)[C@H](CO)N(C(=O)NC(C)C)CC31CCN(C(C)=O)CC1 returned F508del corr 0 and Ecoli rRNA inh 2.
Cc1nc(C(=O)N2CCc3c([nH]c4ccccc34)C2c2ccccn2)cs1 (stereo not given) was read as F508del corr -1, S100A4 MyoIIA 3, ERAP1 HTS inh 1, Ecoli rRNA inh -20* and SIRT5 block -2.
`CCCCCCN1CCN(C2CN(C3CCCCC3)S(=O)(=O)C2)CC1` (stereo not given) gave F508del corr 1, S100A4 MyoIIA 2, ERAP1 HTS inh 5, Ecoli rRNA inh 4 and SIRT5 block 39*.
Screening COc1ccc(Cl)cc1-c1cc(C(=O)N[C@H](C)c2ccccc2)[nH]n1 returned F508del corr 2, S100A4 MyoIIA 141*, ERAP1 HTS inh 2, Ecoli rRNA inh -6 and SIRT5 block -4.
`COc1ccc(S(=O)(=O)N(C)C[C@H]2Oc3ccc(NC(=O)C4CC4)cc3CC(=O)N([C@H](C)CO)C[C@@H]2C)cc1` gave F508del corr 0, S100A4 MyoIIA 2, ERAP1 HTS inh -1, Ecoli rRNA inh -2 and SIRT5 block 4.
CCOC(=O)N1CCN(C(=O)/C(=C/c2ccc(OC)c(OC)c2)NC(=O)c2ccccc2)CC1 was read as F508del corr 0, S100A4 MyoIIA -1, ERAP1 HTS inh -2, Ecoli rRNA inh 6 and SIRT5 block 2.
`O=C1CN(C(=O)NCC(=O)N[C@H](C(=O)O)c2ccccc2)c2ccccc2N1` gave F508del corr -2, S100A4 MyoIIA -1, ERAP1 HTS inh -1, Ecoli rRNA inh 5 and SIRT5 block 18*.
Screening Cc1ccc2c(CN3CCN(S(=O)(=O)c4ccc(Cl)cc4)CC3)cc(=O)oc2c1C returned F508del corr 19*, S100A4 MyoIIA 0, ERAP1 HTS inh -4, Ecoli rRNA inh 13 and SIRT5 block -2.
For CCn1c(=O)c2cc(C(=O)N3CCN(C)CC3)sc2c2ccccc21 the results were F508del corr 1, S100A4 MyoIIA 0, ERAP1 HTS inh 6, Ecoli rRNA inh -6 and SIRT5 block -2.
COc1cc(/C=C2/NC(=O)NC2=O)cc(Br)c1OCc1ccc(C(=O)O)cc1 was read as F508del corr 2, S100A4 MyoIIA 1, ERAP1 HTS inh 9, Ecoli rRNA inh -28 and SIRT5 block 15*.
`NC(=S)NN=Cc1nccc2c(C(F)(F)C(F)(F)C(F)(F)F)cccc12` gave F508del corr 1, S100A4 MyoIIA 1, ERAP1 HTS inh -2, Ecoli rRNA inh -4 and SIRT5 block -5.
`C[C@H](CO)N1C[C@H](C)[C@H](CN(C)Cc2ccncc2)Oc2ccc(NC(=O)CCCCCC(=O)Nc3ccccc3N)cc2C1=O` gave F508del corr 0, S100A4 MyoIIA 11, ERAP1 HTS inh -1 and Ecoli rRNA inh 2.
`O=C(NCC[C@H]1CC[C@@H](NC(=O)C2CCCCC2)[C@@H](CO)O1)c1cc(Cl)cc(Cl)c1` gave F508del corr -1, S100A4 MyoIIA 1, ERAP1 HTS inh 1, Ecoli rRNA inh -9 and SIRT5 block -3.
`C[C@H](CO)N1C[C@H](C)[C@@H](CN(C)Cc2ccc(Oc3ccccc3)cc2)Oc2ccc(NC(=O)C3CC3)cc2CC1=O` gave F508del corr -2, S100A4 MyoIIA -12, ERAP1 HTS inh 2, Ecoli rRNA inh -27 and SIRT5 block 9.
Cc1cc(NC(=O)C2CC(c3c(F)cccc3Cl)=NO2)n(-c2ccccc2)n1 (stereo not given) was read as F508del corr -2, S100A4 MyoIIA 12, ERAP1 HTS inh 2, Ecoli rRNA inh -9 and SIRT5 block -5.
